# The whole screen tested about 200,000 compounds, of which about 2,000 (1%) were called active. This excerpt belongs to a sample that is enriched for actives. Values without a mark were called inactive.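 The calls were made as follows: active = inhibition above the campaign mean inhibition of all tested compounds plus 3 SD (cut at about 20% in these data); inactive = the rest.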
# Target: Neuropeptide Y receptor type 1 (Homo sapiens) (UniProt P25929)
# Test: NPY-Y1 receptor antagonists, primary screen, cell-based (AID 1040);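 also: 0% = DMSO wells given NPY plus isoproterenol and 100% = isoproterenol alone without NPY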
# Conditions: HEK293-CNG Y1 cells, membrane potential fluorescence; at 3.6 µM; stronger effect = higher value; NPY at EC95, then isoproterenol
# Summary of the method: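 Assay system: HEK293 Y1/CNG channel cell line; Doses: single compound dose of 3.6 µM, 0.4% DMSO; Timing: dye 3 h, compound 60 min room temperature, stimulation 45 min; Technique: Membrane-potential fluorescent dye readout; Measure: % inhibition of NPY effect.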
# Chain of Neuropeptide Y receptor type 1 (Homo sapiens) (P25929 whole entry, looked up): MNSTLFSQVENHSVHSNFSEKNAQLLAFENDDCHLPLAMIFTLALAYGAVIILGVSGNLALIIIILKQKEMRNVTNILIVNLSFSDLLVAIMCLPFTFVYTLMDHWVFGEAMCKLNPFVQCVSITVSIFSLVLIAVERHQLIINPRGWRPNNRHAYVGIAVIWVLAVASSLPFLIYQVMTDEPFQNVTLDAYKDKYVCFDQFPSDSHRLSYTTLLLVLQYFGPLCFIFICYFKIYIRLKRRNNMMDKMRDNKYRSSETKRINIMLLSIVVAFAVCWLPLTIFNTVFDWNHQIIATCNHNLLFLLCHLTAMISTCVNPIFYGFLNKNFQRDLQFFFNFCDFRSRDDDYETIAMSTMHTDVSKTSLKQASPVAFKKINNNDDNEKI
row,SMILES,inhibition
1,Cc1cc(Oc2ccc(Cl)cc2)nc(SCC(=O)c2ccccc2)n1,44.4% (active)
2,COc1cc2c(C(=O)N3CCN(C)CC3)c(CSc3ccccc3)n(C)c2cc1Br,23.3% (active)
3,CN(C)S(=O)(=O)c1cccc(NC(=O)COC(=O)c2cc(=O)[nH]c(=O)[nH]2)c1,0.75%
4,CCS(=O)(=O)Nc1ccc(C2=NN(C(C)=O)C(c3cccs3)C2)cc1 (centres undefined),-0.01%
5,NS(=O)(=O)c1ccc(CCNC(=O)c2ccc([N+](=O)[O-])cc2[N+](=O)[O-])cc1,0.19%
6,CCCCCCn1c(CN2CCCCC2)nc2c1c(=O)n(C)c(=O)n2C,11.1%
7,COc1cc(CNC2CCCCC2)c(Br)cc1OC1CCCC1,-5.34%
8,COc1ccc(OC)c(NC(=O)CSc2nc3cccnc3n2C)c1,10.8%
9,CCS(=O)(=O)n1nc(-c2ccc(OC)cc2)nc1SC,3.74%
10,COc1ccc(C(CCNCc2ccccc2F)c2ccc(F)cc2)cc1 (centres undefined),9.35%
11,CC(=O)c1cccc(CN2CCC(CO)(Cc3ccccc3)CC2)c1,2.21%
12,O=C(Nc1ccc(F)cc1)N1CCCC(c2nc3c(nnn3Cc3ccccc3Cl)c(=O)[nH]2)C1 (centres undefined),-6.56%
13,O=C(Nc1ccc(NC(=O)c2ccco2)c(Cl)c1)c1cccc([N+](=O)[O-])c1,0.59%
14,COc1ccccc1C(=O)Nc1ccc(NC(=O)c2ccco2)c(C)c1,2.31%
15,CCOc1ccc(C(CCc2ccccc2)NC(=O)c2ccc(OC)c(OC)c2)cc1OCC (centres undefined),-0.85%
16,CN(C)CCSc1nc(N)c2c3c(sc2n1)COC(C)(C)C3,1.6%
17,Cc1ccc(S(=O)(=O)/N=C(\N)c2ccc(F)cc2)cc1,-5.62%
18,COC(=O)C1=C(Nc2ccc(C)cc2)C=C(C)C(C(=O)OC)C1c1ccc(F)cc1 (centres undefined),32.6% (active)
19,COCCCNC(=S)N1CCCC(c2nc3cc(C)c(C)cc3[nH]2)C1 (centres undefined),-0.11%
20,COc1ccc(CCN(C(=O)COc2ccccc2)c2nc(-c3ccccc3)cs2)cc1OC,37.1% (active)
21,CCCS(=O)(=O)N1CCCC(C(=O)N2CCN(c3ccccc3)CC2)C1 (centres undefined),0.57%
22,Cc1ccc2nc(-c3ccncc3)cc(C(=O)Nc3ccc4c(c3)OCCO4)c2c1,4.85%
23,O=C1C(=O)N(c2ccccc2)c2ccccc21,7.08%
24,COCCNC(=O)COc1ccc(C)c(C)c1,-3.6%

# Source: PubChem BioAssay AID1040 (The Scripps Research Institute Molecular Screening Center, 2008)
